Tests used:
[1] = molecular target: T1, Cytochrome P450 3A4 (Homo sapiens, UniProt P08684); assay: Drug metabolism in human liver microsomes assessed as CYP3A4-mediated GSK525060 formation at 5 to 20 uM up to 30 mins by HPLC-MS/MS method; format: ADME; conditions: 0.5 h
Procedure, shortened: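 Pooled human liver microsomes in 50 mM phosphate buffer, pH 7.4, with an NADPH-generating system. […] GSK525060 measured by HPLC-MS/MS.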

[2] = tested on: Homo sapiens; assay: Cmax in healthy human assessed as fold change at 100 mg, po in presence of 400 mg ketoconazole; format: ADME, organism-based; design: dosed compound name Casopitant; conditions: in vivo
Procedure, shortened: (§1)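 Open-label study, healthy subjects (n=12 enrolled; 13 per treatment in table): single oral 100 mg dose given alone on Day 1, then with oral ketoconazole 400 mg once daily for 7 days, co-dosed on Day 4 of ketoconazole. Plasma parent drug measured by validated HPLC-MS/MS at selected time points; ratios from geometric means of AUC(0-t) and Cmax, 90% CI.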

[3] = tested on: Homo sapiens; assay: Cmax in healthy human assessed as fold change at 150 mg, po in presence of 600 mg rifampin; format: ADME, organism-based; design: dosed compound name Casopitant; conditions: in vivo
Procedure, shortened: (§2)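 Open-label study, 12 healthy subjects: single oral 150 mg dose alone on Day 1, then with oral rifampin 600 mg once daily (study Days 9-17), co-dosed on Day 16. Plasma parent drug measured by validated HPLC-MS/MS at selected time points; fold change from geometric means of AUC(0-t) and Cmax, 90% CI.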

[4] = AUC (0 to t) in healthy human at 100 mg, po administered as single dose on day 4 and cotreated with ketoconazole at 400 mg, po qd on day 1 to 7; format: ADME, organism-based; design: dosed compound name Casopitant; conditions: plasma
[5] = Cmax in healthy human at 100 mg, po administered as single dose; format: ADME, organism-based; conditions: in vivo
[6] = tested on: Homo sapiens; assay: AUC in healthy human assessed as fold change at 150 mg, po in presence of 600 mg rifampin; format: ADME, organism-based, Plasma; design: dosed compound name Casopitant; conditions: in vivo; procedure, shortened: as §2
[7] = tested on: Liver microsome; assay: Intrinsic clearance in human liver microsomes assessed per mg protein; format: ADME
Procedure, shortened: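 CLint derived from Km and Vmax of GSK525060 formation in human liver microsomes. […] Metabolite measured by HPLC-MS/MS; Michaelis-Menten fit by non-linear regression.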

[8] = Tmax in healthy human at 150 mg, po administered as single dose; format: ADME, organism-based; design: dosed compound name Casopitant; conditions: in vivo
[9] = Dissociation constant, pKa of the compound; format: physicochemical
[10] = Unbound fraction in human gut; format: ADME, tissue-based; design: dosed compound name Casopitant
[11] = Tmax in healthy human at 100 mg, po administered as single dose on day 4 and cotreated with ketoconazole at 400 mg, po qd on day 1 to 7; format: ADME, organism-based; design: dosed compound name Casopitant; conditions: in vivo
[12] = Lipophilicity, log P of the compound; format: physicochemical; conditions: octanol/water
[13] = Half life in healthy human at 150 mg, po administered as single dose on day 8 and cotreated with rifampin at 600 mg, po qd on day 1 to 9; format: ADME, organism-based; design: dosed compound name Casopitant; conditions: in vivo
[14] = Cmax in healthy human at 150 mg, po administered as single dose on day 8 and cotreated with rifampin at 600 mg, po qd on day 1 to 9; format: ADME, organism-based; conditions: in vivo
[15] = Cmax in healthy human at 150 mg, po administered as single dose; format: ADME, organism-based; conditions: in vivo
[16] = AUC (0 to t) in healthy human at 150 mg, po administered as single dose; format: ADME, organism-based; design: dosed compound name Casopitant; conditions: plasma
[17] = molecular target: T1, Cytochrome P450 3A4; assay: Fraction of drug metabolized assessed as human CYP3A4-mediated drug metabolism; format: ADME; conditions: recombinant enzyme
[18] = AUC (0 to t) in healthy human at 150 mg, po administered as single dose on day 8 and cotreated with rifampin at 600 mg, po qd on day 1 to 9; format: ADME, organism-based; design: dosed compound name Casopitant; conditions: plasma
[19] = AUC (0 to t) in healthy human at 100 mg, po administered as single dose; format: ADME, organism-based; design: dosed compound name Casopitant; conditions: plasma
[20] = Unbound fraction in human plasma; format: ADME, cell-free
[21] = Volume of distribution at steady state in human; format: ADME, organism-based; design: dosed compound name Casopitant; conditions: in vivo, read-out: Vdss
[22] = Half life in healthy human at 150 mg, po administered as single dose; format: ADME, organism-based; design: dosed compound name Casopitant; conditions: in vivo
[23] = molecular target: T1, Cytochrome P450 3A4; assay: Drug metabolism assessed as human recombinant CYP3A4-mediated GSK525060 formation at 10 uM after 30 mins by HPLC-MS/MS method; format: ADME; conditions: recombinant enzyme, 0.5 h
Procedure, shortened: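 Recombinant human CYP3A4 in 50 mM phosphate buffer, pH 7.4, with an NADPH-generating system. […] GSK525060 formation quantified by HPLC-MS/MS.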

[24] = Cmax in healthy human at 100 mg, po administered as single dose on day 4 and cotreated with ketoconazole at 400 mg, po qd on day 1 to 7; format: ADME, organism-based; conditions: in vivo
[25] = Tmax in healthy human at 100 mg, po administered as single dose; format: ADME, organism-based; design: dosed compound name Casopitant; conditions: in vivo
[26] = Tmax in healthy human at 150 mg, po administered as single dose on day 8 and cotreated with rifampin at 600 mg, po qd on day 1 to 9; format: ADME, organism-based; design: dosed compound name Casopitant; conditions: in vivo
[27] = molecular target: CYP3A4 (Homo sapiens, UniProt P08684); assay: Metabolism dependent inactivation of CYP3A4 in human liver microsomes pretreated with compound in presence of midazolam substrate and NADPH by HPLC-MS/MS method relative to untreated control; conditions: probe midazolam
[28] = tested on: Homo sapiens; assay: AUC in healthy human assessed as fold change at 100 mg, po in presence of 400 mg ketoconazole; format: ADME, organism-based, Plasma; design: dosed compound name Casopitant; conditions: in vivo; procedure, shortened: as §1
[29] = tested on: Homo sapiens; assay: AUC (0 to infinity) in healthy human assessed as fold change in presence of casopitant 120 mg, po once daily administered for 3 days; format: ADME, organism-based, Plasma; conditions: in vivo, 72 h
[30] = tested on: Homo sapiens; assay: AUC (0 to infinity) in healthy human assessed as fold change in presence of casopitant 30 mg, po once daily administered for 3 days; format: ADME, organism-based, Plasma; conditions: in vivo, 72 h
[31] = tested on: Homo sapiens; assay: AUC (0 to infinity) in healthy human assessed as fold change in presence of casopitant 30 mg, po once daily administered for 14 days; format: ADME, organism-based, Plasma; conditions: in vivo, 336 h
[32] = tested on: Homo sapiens; assay: AUC (0 to infinity) in healthy human assessed as fold change in presence of casopitant 120 mg, po once daily administered for 14 days; format: ADME, organism-based, Plasma; conditions: in vivo, 336 h

T1 sequence (P08684 whole entry): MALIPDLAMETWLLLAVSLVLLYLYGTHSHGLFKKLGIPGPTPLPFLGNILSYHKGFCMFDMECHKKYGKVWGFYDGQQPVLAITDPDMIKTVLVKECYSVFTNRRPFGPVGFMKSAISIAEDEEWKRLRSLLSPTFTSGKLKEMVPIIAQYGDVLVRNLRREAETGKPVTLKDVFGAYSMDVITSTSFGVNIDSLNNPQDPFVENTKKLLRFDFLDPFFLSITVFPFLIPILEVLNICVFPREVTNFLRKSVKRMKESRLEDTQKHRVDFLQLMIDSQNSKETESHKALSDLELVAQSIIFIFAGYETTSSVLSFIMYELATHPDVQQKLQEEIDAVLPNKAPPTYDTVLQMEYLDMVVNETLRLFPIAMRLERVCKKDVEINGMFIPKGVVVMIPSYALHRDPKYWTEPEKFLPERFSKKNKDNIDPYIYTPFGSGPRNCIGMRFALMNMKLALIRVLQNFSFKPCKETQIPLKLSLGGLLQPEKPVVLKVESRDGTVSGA
Chain of CYP3A4 (P08684 whole entry): as above

CC(=O)N1CCN([C@H]2CCN(C(=O)N(C)[C@H](C)c3cc(C(F)(F)F)cc(C(F)(F)F)c3)[C@@H](c3ccc(F)cc3C)C2)CC1 [CASOPITANT]
Drug metabolism [1]: metabolite_detected
fold change (FC) [2]: 2.71
fold change (FC) [3]: 0.11
AUC(0-t) [4]: 31200 ng·h/mL
Cmax [5]: 457 ng/mL
fold change (FC) [6]: 0.04
CLint [7]: 25 µL/min/mg
Tmax [8]: 1.25 h
pKa [9]: 6.3
fraction unbound [10]: 1
Tmax [11]: 2 h
logP [12]: 5.6
half-life [13]: 6.45 h
Cmax [14]: 93.2 ng/mL
Cmax [15]: 847 ng/mL
AUC(0-t) [16]: 6570 ng·h/mL
Fm [17]: 1
AUC(0-t) [18]: 273 ng·h/mL
AUC(0-t) [19]: 2590 ng·h/mL
fraction unbound [20]: 0.005
Vd [21]: 2.58 L/kg
half-life [22]: 19.2 h
Drug metabolism [23]: metabolite_detected
Cmax [24]: 1250 ng/mL
Tmax [25]: 1 h
Tmax [26]: 1 h
KI [27]: 3.1 µM
fold change (FC) [28]: 12.1

COC(=O)C1=C(C)NC(C)=C(C(=O)OC)C1c1ccccc1[N+](=O)[O-] [NIFEDIPINE]
fold change (FC) [29]: 1.77
fold change (FC) [30]: 1.56
fold change (FC) [31]: 1.61
fold change (FC) [32]: 1.42

Cc1ncc2n1-c1ccc(Cl)cc1C(c1ccccc1F)=NC2 [MIDAZOLAM]
fold change (FC) [29]: 2.67
fold change (FC) [30]: 2.02
fold change (FC) [31]: 1.76
fold change (FC) [32]: 3.49
